Laboratory results reported in publication PMC11585990 (Drug Design, Development and Therapy, 2024).

How the values were obtained:
HDAC2 = HDAC2 (Homo sapiens, UniProt Q92769); assay: In vitro HDAC2 inhibition assay; assay type: biochemical; settings: recombinant human HDAC2, Boc-Lys(acetyl)-AMC
[1] = In vivo antitumor assay, body weight of mice; parameters: species or system nu/nu mice; settings: NTERA-2 cL.D1 xenograft, nude mice, 10 mg/kg daily intraperitoneal, 15 days
Summary of the method: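 Male nu/nu mice aged 4–6 weeks received subcutaneous NTERA-2 cL.D1 cells (1×10⁷ in PBS). Once tumors reached 90–120 mm³, mice were randomized into four groups: vehicle, two reference inhibitors, or test compound, each at 10 mg/kg by daily intraperitoneal injection. Body weight and caliper tumor volume were recorded every 3 days for 15 days. n = 6 per group; mean ± SD.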

ATM = ATM (Homo sapiens, UniProt Q13315); assay: In vitro ATM inhibition assay; assay type: biochemical; settings: recombinant human ATM, p53 substrate, HTRF
ATM, sequence (Q13315 whole entry): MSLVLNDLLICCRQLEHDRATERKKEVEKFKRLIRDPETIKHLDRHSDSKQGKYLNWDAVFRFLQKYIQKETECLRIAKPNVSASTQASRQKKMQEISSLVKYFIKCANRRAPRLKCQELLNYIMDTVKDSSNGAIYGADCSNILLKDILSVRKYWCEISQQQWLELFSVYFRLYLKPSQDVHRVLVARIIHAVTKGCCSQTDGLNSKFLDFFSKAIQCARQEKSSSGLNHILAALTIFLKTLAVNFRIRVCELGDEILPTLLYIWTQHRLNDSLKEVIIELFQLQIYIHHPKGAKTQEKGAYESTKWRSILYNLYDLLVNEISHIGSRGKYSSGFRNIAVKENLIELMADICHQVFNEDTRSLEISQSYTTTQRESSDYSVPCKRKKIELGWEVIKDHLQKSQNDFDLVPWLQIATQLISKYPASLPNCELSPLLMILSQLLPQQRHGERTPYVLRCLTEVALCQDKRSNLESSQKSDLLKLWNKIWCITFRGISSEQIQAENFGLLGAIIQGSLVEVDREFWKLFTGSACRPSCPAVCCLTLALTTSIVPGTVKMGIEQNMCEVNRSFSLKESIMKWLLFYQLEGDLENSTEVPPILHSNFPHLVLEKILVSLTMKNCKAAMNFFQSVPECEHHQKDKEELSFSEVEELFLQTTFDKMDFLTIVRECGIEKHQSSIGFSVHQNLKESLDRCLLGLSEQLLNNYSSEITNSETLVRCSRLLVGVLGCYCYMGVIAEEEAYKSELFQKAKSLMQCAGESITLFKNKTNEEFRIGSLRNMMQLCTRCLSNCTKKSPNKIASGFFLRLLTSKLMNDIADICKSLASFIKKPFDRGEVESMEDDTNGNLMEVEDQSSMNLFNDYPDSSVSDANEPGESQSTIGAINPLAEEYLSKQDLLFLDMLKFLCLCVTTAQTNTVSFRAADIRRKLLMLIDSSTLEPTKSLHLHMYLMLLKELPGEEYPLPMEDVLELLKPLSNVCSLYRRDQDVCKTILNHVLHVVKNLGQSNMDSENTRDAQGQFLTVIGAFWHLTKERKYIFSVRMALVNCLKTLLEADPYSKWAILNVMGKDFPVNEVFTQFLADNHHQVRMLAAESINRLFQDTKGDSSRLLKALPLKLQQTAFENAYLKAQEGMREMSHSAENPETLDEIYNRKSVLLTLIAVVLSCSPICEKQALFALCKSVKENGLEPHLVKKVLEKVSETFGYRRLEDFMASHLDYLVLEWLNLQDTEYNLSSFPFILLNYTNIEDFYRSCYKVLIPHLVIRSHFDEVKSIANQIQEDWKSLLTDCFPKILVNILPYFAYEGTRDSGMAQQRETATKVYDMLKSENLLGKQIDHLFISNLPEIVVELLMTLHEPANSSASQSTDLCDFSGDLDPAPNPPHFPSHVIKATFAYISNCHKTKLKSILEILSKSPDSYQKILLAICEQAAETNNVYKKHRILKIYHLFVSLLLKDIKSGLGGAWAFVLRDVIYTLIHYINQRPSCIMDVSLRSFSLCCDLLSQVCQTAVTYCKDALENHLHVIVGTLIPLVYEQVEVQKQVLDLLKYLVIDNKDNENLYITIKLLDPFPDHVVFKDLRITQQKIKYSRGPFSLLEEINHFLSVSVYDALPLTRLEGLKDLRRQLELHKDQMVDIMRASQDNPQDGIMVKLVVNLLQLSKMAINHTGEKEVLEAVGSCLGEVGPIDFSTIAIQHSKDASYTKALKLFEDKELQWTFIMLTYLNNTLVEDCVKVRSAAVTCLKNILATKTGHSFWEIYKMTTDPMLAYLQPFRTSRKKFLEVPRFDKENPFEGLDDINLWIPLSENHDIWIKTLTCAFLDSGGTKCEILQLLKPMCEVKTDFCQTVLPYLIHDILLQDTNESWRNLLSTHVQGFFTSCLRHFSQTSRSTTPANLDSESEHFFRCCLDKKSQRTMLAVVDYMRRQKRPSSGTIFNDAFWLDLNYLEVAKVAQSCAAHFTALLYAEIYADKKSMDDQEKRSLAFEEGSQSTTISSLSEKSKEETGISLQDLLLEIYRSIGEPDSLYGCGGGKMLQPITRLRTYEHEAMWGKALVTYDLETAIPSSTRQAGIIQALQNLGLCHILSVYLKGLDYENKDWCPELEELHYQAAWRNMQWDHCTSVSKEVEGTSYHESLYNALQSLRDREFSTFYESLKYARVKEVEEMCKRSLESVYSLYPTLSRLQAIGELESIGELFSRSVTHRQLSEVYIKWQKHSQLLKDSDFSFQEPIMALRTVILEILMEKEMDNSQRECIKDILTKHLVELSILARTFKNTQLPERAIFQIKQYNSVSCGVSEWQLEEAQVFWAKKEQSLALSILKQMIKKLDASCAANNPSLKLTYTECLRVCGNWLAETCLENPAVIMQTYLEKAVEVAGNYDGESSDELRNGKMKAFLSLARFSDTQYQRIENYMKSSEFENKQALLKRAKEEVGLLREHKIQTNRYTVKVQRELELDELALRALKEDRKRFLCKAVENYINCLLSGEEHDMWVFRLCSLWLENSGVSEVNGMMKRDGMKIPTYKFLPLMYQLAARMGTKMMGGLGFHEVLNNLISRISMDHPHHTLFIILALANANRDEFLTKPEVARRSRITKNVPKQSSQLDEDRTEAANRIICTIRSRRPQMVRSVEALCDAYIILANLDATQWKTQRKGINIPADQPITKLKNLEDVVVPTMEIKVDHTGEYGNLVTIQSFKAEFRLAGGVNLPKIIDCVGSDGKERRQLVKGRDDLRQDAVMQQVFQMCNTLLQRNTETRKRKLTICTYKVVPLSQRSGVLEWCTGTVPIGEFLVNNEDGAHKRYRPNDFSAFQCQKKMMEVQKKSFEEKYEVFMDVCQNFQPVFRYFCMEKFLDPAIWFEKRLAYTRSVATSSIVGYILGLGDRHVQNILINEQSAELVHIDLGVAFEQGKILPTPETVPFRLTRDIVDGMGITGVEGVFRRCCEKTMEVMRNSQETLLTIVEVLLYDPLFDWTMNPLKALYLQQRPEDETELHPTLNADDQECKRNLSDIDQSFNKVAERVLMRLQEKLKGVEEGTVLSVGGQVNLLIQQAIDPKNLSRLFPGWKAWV

HDAC2, sequence (Q92769 whole entry): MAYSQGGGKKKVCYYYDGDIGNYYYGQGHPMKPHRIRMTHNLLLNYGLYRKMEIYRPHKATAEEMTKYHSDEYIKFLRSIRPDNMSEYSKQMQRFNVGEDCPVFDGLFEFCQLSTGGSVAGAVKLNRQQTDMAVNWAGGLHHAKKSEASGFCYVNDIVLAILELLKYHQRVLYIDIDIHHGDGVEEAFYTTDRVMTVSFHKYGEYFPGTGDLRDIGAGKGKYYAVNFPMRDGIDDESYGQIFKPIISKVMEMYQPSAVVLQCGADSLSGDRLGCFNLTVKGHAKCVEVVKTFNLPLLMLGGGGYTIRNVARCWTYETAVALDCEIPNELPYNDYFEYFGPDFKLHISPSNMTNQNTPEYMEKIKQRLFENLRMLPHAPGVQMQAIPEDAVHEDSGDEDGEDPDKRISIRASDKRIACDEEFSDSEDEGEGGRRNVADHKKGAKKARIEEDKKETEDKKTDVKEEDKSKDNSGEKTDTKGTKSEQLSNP

Row | HDAC2 (IC50, nM) (HDAC2) | HDAC2 (IC50, nM) (HDAC2; listed as lartesertib) | ATM (IC50, nM) (ATM) | ATM (IC50, nM) (ATM; listed as vorinostat) | Structure (SMILES) | body weight of mice [1]
1 | no inhibition | no inhibitory effect |  |  | COc1cc2ncc3c(c2cc1-c1cn(C)nc1C)n(-c1c(F)cncc1OC)c(=O)n3C [Lartesertib] | 
2 |  |  | no inhibition | did not affect | O=C(CCCCCCC(=O)Nc1ccccc1)NO [Vorinostat] | slight decrease
